Source: ChEMBL document CHEMBL4190252, “Synthesis, antitumor activity and CDK1 inhibiton of new thiazole nortopsentin analogues” (Eur J Med Chem, 2017)
Active and inactive are the calls of the source. The rule behind the calls is not given here.

The compounds below were run on NCI/ADR-RES (assay: Growth inhibition of human NCI/ADR-RES cells incubated for 48 hrs by sulforhodamine B assay). Conditions: not given.
Type: functional
In short: (§1)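 NCI full panel screen: five 10-fold dilutions (10^-4–10^-8 M). GI50 is the molar concentration giving 50% inhibition of net cell growth.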

SMILES	GI50 [µM]
COCCn1cc(-c2csc(-c3c[nH]c4ccc(F)cc34)n2)c2cccnc21	2.17

The compounds below were run on HT-29 (assay: Growth inhibition of human HT-29 cells incubated for 48 hrs by sulforhodamine B assay). Conditions: HT-29, 48 h.
Type: functional
In short: as §1

SMILES	GI50 [µM]
COCCn1cc(-c2csc(-c3c[nH]c4ccc(F)cc34)n2)c2cccnc21	2.9

Each compound was assayed on MCF7 (assay: Growth inhibition of human MCF7 cells incubated for 48 hrs by sulforhodamine B assay). Conditions: MCF7, 48 h.
Type: functional
In short: as §1

SMILES	GI50 [µM]
COCCn1cc(-c2csc(-c3c[nH]c4ccc(F)cc34)n2)c2cccnc21	2.09

The compounds below were run on SNB-19 (assay: Growth inhibition of human SNB19 cells incubated for 48 hrs by sulforhodamine B assay). Conditions: SNB-19, 48 h.
Type: functional
In short: (§2)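 NCI full-panel human tumour cell screen. Cells were exposed to five 10-fold dilutions from 10^-4 to 10^-8 M. GI50 is the molar concentration giving 50% inhibition of net cell growth, and a mean graph midpoint was calculated across the panel.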

SMILES	GI50 [µM]
COCCn1cc(-c2csc(-c3c[nH]c4ccc(F)cc34)n2)c2cccnc21	98

What follows are compounds tested on HOP-62 (assay: Growth inhibition of human HOP62 cells incubated for 48 hrs by sulforhodamine B assay). Conditions: HOP-62, 48 h.
Type: functional
In short: as §1

SMILES	GI50 [µM]
COCCn1cc(-c2csc(-c3c[nH]c4ccc(F)cc34)n2)c2cccnc21	2.02

What follows are compounds tested on IGROV-1 (assay: Growth inhibition of human IGROV1 cells incubated for 48 hrs by sulforhodamine B assay). Conditions: IGROV-1, 48 h.
Type: functional
In short: as §1

SMILES	GI50 [µM]
COCCn1cc(-c2csc(-c3c[nH]c4ccc(F)cc34)n2)c2cccnc21	3.49

The compounds below were run on HCT-15 (assay: Growth inhibition of human HCT15 cells incubated for 48 hrs by sulforhodamine B assay). Conditions: HCT-15, 48 h.
Type: functional
In short: as §1

SMILES	GI50 [µM]
COCCn1cc(-c2csc(-c3c[nH]c4ccc(F)cc34)n2)c2cccnc21	2.35

Each compound was assayed on HCT-116 (assay: Growth inhibition of human HCT116 cells incubated for 48 hrs by sulforhodamine B assay). Conditions: HCT-116, 48 h.
Type: functional
In short: as §1

SMILES	GI50 [µM]
COCCn1cc(-c2csc(-c3c[nH]c4ccc(F)cc34)n2)c2cccnc21	3.77

What follows are compounds tested on MDA-MB-468 (assay: Growth inhibition of human MDA-MB-468 cells incubated for 48 hrs by sulforhodamine B assay). Conditions: MDA-MB-468, 48 h.
Type: functional
In short: as §1

SMILES	GI50 [µM]
COCCn1cc(-c2csc(-c3c[nH]c4ccc(F)cc34)n2)c2cccnc21	2.44

Each compound was assayed on MCF7 (assay: Cell cycle arrest in human MCF7 cells assessed as reduction in accumulation at G0/G1 phase at GI50 concentration after 48 hrs by propidium iodide-staining based flow cytometry). Conditions: not given.
Type: functional
In short: (§3)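 Cells were trypsinized, washed in cold PBS, and 1 x 10^6 cells stained with 20 µg/ml PI plus 200 µg/ml RNase for 30 min at room temperature in the dark. At least 1x 10^4 cells were analysed by flow cytometry. Mean±SD of three experiments in triplicate.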

SMILES	Activity
COCCn1cc(-c2csc(-c3c[nH]c4ccc(F)cc34)n2)c2cccnc21	Active

Each compound was assayed on SF-268 (assay: Growth inhibition of human SF268 cells incubated for 48 hrs by sulforhodamine B assay). Conditions: SF-268, 48 h.
Type: functional
In short: as §1

SMILES	GI50 [µM]
COCCn1cc(-c2csc(-c3c[nH]c4ccc(F)cc34)n2)c2cccnc21	7.67

The compounds below were run on NCI-H23 (assay: Growth inhibition of human NCI-H23 cells incubated for 48 hrs by sulforhodamine B assay). Conditions: NCI-H23, 48 h.
Type: functional
In short: as §1

SMILES	GI50 [µM]
COCCn1cc(-c2csc(-c3c[nH]c4ccc(F)cc34)n2)c2cccnc21	3.88

These compounds were tested on Hs-578T (assay: Growth inhibition of human Hs 578T cells incubated for 48 hrs by sulforhodamine B assay). Conditions: not given.
Type: functional
In short: as §1

SMILES	GI50 [µM]
COCCn1cc(-c2csc(-c3c[nH]c4ccc(F)cc34)n2)c2cccnc21	8.82

These compounds were tested on A498 (assay: Growth inhibition of human A498 cells incubated for 48 hrs by sulforhodamine B assay). Conditions: A498, 48 h.
Type: functional
In short: as §1

SMILES	GI50 [µM]
COCCn1cc(-c2csc(-c3c[nH]c4ccc(F)cc34)n2)c2cccnc21	3.26

The compounds below were run on Malme-3M (assay: Growth inhibition of human MALME-3M cells incubated for 48 hrs by sulforhodamine B assay). Conditions: not given.
Type: functional
In short: as §1

SMILES	GI50 [µM]
COCCn1cc(-c2csc(-c3c[nH]c4ccc(F)cc34)n2)c2cccnc21	4.54

The compounds below were run on SR (assay: Growth inhibition of human SR cells incubated for 48 hrs by sulforhodamine B assay). Conditions: not given.
Type: functional
In short: as §2

SMILES	GI50 [µM]
COCCn1cc(-c2csc(-c3c[nH]c4ccc(F)cc34)n2)c2cccnc21	3.24

What follows are compounds tested on OVCAR-5 (assay: Growth inhibition of human OVCAR5 cells incubated for 48 hrs by sulforhodamine B assay). Conditions: OVCAR-5, 48 h.
Type: functional
In short: as §1

SMILES	GI50 [µM]
COCCn1cc(-c2csc(-c3c[nH]c4ccc(F)cc34)n2)c2cccnc21	10.1

The compounds below were run on MCF7 (assay: Cell cycle arrest in human MCF7 cells assessed as reduction in accumulation at S phase at GI50 concentration after 48 hrs by propidium iodide-staining based flow cytometry). Conditions: not given.
Type: functional
In short: as §3

SMILES	Activity
COCCn1cc(-c2csc(-c3c[nH]c4ccc(F)cc34)n2)c2cccnc21	Active

The compounds below were run on U-251 (assay: Growth inhibition of human U251 cells incubated for 48 hrs by sulforhodamine B assay). Conditions: U-251, 48 h.
Type: functional
In short: as §2

SMILES	GI50 [µM]
COCCn1cc(-c2csc(-c3c[nH]c4ccc(F)cc34)n2)c2cccnc21	5.14

Each compound was assayed on LOX IMVI (assay: Growth inhibition of human LOXIMVI cells incubated for 48 hrs by sulforhodamine B assay). Conditions: not given.
Type: functional
In short: as §1

SMILES	GI50 [µM]
COCCn1cc(-c2csc(-c3c[nH]c4ccc(F)cc34)n2)c2cccnc21	3.44

What follows are compounds tested on K562 (assay: Growth inhibition of human K562 cells incubated for 48 hrs by sulforhodamine B assay). Conditions: K562, 48 h.
Type: functional
In short: as §1

SMILES	GI50 [µM]
COCCn1cc(-c2csc(-c3c[nH]c4ccc(F)cc34)n2)c2cccnc21	2.12

What follows are compounds tested on NCI-H522 (assay: Growth inhibition of human NCI-H522 cells incubated for 48 hrs by sulforhodamine B assay). Conditions: NCI-H522, 48 h.
Type: functional
In short: as §1

SMILES	GI50 [µM]
COCCn1cc(-c2csc(-c3c[nH]c4ccc(F)cc34)n2)c2cccnc21	2.19

The compounds below were run on PC-3 (assay: Growth inhibition of human PC3 cells incubated for 48 hrs by sulforhodamine B assay). Conditions: PC-3, 48 h.
Type: functional
In short: as §1

SMILES	GI50 [µM]
COCCn1cc(-c2csc(-c3c[nH]c4ccc(F)cc34)n2)c2cccnc21	5.06

These compounds were tested on OVCAR-8 (assay: Growth inhibition of human OVCAR8 cells incubated for 48 hrs by sulforhodamine B assay). Conditions: OVCAR-8, 48 h.
Type: functional
In short: as §1

SMILES	GI50 [µM]
COCCn1cc(-c2csc(-c3c[nH]c4ccc(F)cc34)n2)c2cccnc21	4.1

The compounds below were run on 786-0 (assay: Growth inhibition of human 786-0 cells incubated for 48 hrs by sulforhodamine B assay). Conditions: 786-0, 48 h.
Type: functional
In short: as §1

SMILES	GI50 [µM]
COCCn1cc(-c2csc(-c3c[nH]c4ccc(F)cc34)n2)c2cccnc21	5.12

The compounds below were run on A549 (assay: Growth inhibition of human A549/ATCC cells incubated for 48 hrs by sulforhodamine B assay). Conditions: A549, 48 h.
Type: functional
In short: as §1

SMILES	GI50 [µM]
COCCn1cc(-c2csc(-c3c[nH]c4ccc(F)cc34)n2)c2cccnc21	4.51

Each compound was assayed on Panel NCI-60 (60 carcinoma cell lines) (assay: Growth inhibition of human NCI60 cells at 10^-5 M incubated for 48 hrs by sulforhodamine B assay). Conditions: not given.
Type: functional, cell-based

SMILES	growth inhibition (GI)
COCCn1cc(-c2csc(-c3c[nH]c4ccc(F)cc34)n2)c2cccnc21	Active

The compounds below were run on BT-549 (assay: Growth inhibition of human BT549 cells incubated for 48 hrs by sulforhodamine B assay). Conditions: BT-549, 48 h.
Type: functional
In short: as §1

SMILES	GI50 [µM]
COCCn1cc(-c2csc(-c3c[nH]c4ccc(F)cc34)n2)c2cccnc21	4.26

Each compound was assayed on MCF7 (assay: Induction of apoptosis in human MCF7 cells assessed as viable cells at 2 x 10^-6 M after 72 hrs by Annexin V/propidium iodide double staining-based flow cytometry (reference value: 98.9%)). Conditions: MCF7, 72 h, read-out: Activity.
Type: functional
In short: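 MCF-7 cells were grown in RPMI with 10% FBS, 2 mM L-glutamine and antibiotics at 37 °C in 5% CO2. They were seeded at 2.0 x 10^5 cells/cm2 in triplicate, left to adhere overnight, then treated for 72 h; DMSO 0.1% served as vehicle. Trypsinised cells at 2.0 x 10^5/mL were stained with annexin V-FITC and PI for 15 min at room temperature in the dark. At least 1.0 x 10^4 cells were gated into viable, early apoptotic, late apoptotic and necrotic quadrants.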

SMILES	viability at 2 µM [%]
COCCn1cc(-c2csc(-c3c[nH]c4ccc(F)cc34)n2)c2cccnc21	70.7

The compounds below were run on SN12C (assay: Growth inhibition of human SN12C cells incubated for 48 hrs by sulforhodamine B assay). Conditions: not given.
Type: functional
In short: as §2

SMILES	GI50 [µM]
COCCn1cc(-c2csc(-c3c[nH]c4ccc(F)cc34)n2)c2cccnc21	> 100

What follows are compounds tested on COLO 205 (assay: Growth inhibition of human COLO205 cells incubated for 48 hrs by sulforhodamine B assay). Conditions: COLO 205, 48 h.
Type: functional
In short: as §1

SMILES	GI50 [µM]
COCCn1cc(-c2csc(-c3c[nH]c4ccc(F)cc34)n2)c2cccnc21	2.69

The compounds below were run on HOP-92 (assay: Growth inhibition of human HOP92 cells incubated for 48 hrs by sulforhodamine B assay). Conditions: HOP-92, 48 h.
Type: functional
In short: as §1

SMILES	GI50 [µM]
COCCn1cc(-c2csc(-c3c[nH]c4ccc(F)cc34)n2)c2cccnc21	6.29

The compounds below were run on ACHN (assay: Growth inhibition of human ACHN cells incubated for 48 hrs by sulforhodamine B assay). Conditions: not given.
Type: functional
In short: as §1

SMILES	GI50 [µM]
COCCn1cc(-c2csc(-c3c[nH]c4ccc(F)cc34)n2)c2cccnc21	5.27

Each compound was assayed on SF-295 (assay: Growth inhibition of human SF295 cells incubated for 48 hrs by sulforhodamine B assay). Conditions: SF-295, 48 h.
Type: functional
In short: as §1

SMILES	GI50 [µM]
COCCn1cc(-c2csc(-c3c[nH]c4ccc(F)cc34)n2)c2cccnc21	3.2

The compounds below were run on UACC-62 (assay: Growth inhibition of human UACC62 cells incubated for 48 hrs by sulforhodamine B assay). Conditions: UACC-62, 48 h.
Type: functional
In short: as §2

SMILES	GI50 [µM]
COCCn1cc(-c2csc(-c3c[nH]c4ccc(F)cc34)n2)c2cccnc21	6.78

Each compound was assayed on KM12 (assay: Growth inhibition of human KM12 cells incubated for 48 hrs by sulforhodamine B assay). Conditions: KM12, 48 h.
Type: functional
In short: as §1

SMILES	GI50 [µM]
COCCn1cc(-c2csc(-c3c[nH]c4ccc(F)cc34)n2)c2cccnc21	1.77

These compounds were tested on HCC 2998 (assay: Growth inhibition of human HCC2998 cells incubated for 48 hrs by sulforhodamine B assay). Conditions: HCC 2998, 48 h.
Type: functional
In short: as §1

SMILES	GI50 [µM]
COCCn1cc(-c2csc(-c3c[nH]c4ccc(F)cc34)n2)c2cccnc21	4.54
